Test results from ChEMBL document CHEMBL4376862, “Synthesis and evaluation of novel chlorophyll a derivatives as potent photosensitizers for photodynamic therapy” (Eur J Med Chem, 2020).
The source made the active and inactive calls. The calls are words filed in the database; no cut-off is given here.

Key:
[1] = Drug uptake in BALB/c nude mouse xenografted with A549 cells assessed as drug level in lung at 0.3 mg/kg, iv measured at 12 hrs by fluorescence assay; format: ADME, organism-based; conditions: in vivo
Method in brief: (§1)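 A549 tumor-bearing mice dosed via tail vein (1 mg/kg in methods; 0.3 mg/kg in text) at tumors ~150–170 mm3, n = 3; whole-body imaging 0–24 h; at 6 and 12 h mice killed, heart, liver, spleen, lung, kidney, brain, tumor imaged ex vivo, excitation 420 nm, emission 650 nm.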

[2] = Drug uptake in BALB/c nude mouse xenografted with A549 cells assessed as drug level in kidney at 0.3 mg/kg, iv measured at 12 hrs by fluorescence assay; format: ADME, organism-based; conditions: in vivo; method in brief: as §1
A549 [3] = experiment: Induction of apoptosis in human A549 cells assessed as early apoptotic cell in presence of 1J/cm2 light irradiation measured after 4 hrs by annexin V-FITC and propidium iodide staining based flow cytometric analysis (reference value: 0.07%); format: functional
Method in brief: (§2)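 After PDT at 1 J/cm2, A549 cells collected 4 h later, stained with annexin V-FITC and propidium iodide per kit instructions; flow cytometry with at least 10,000 events per sample.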

Mus musculus [4] = experiment: Phototoxicity in ICR mouse assessed as ear weight at 0.45 mg/kg, iv followed by 10 mW/cm2 light irradiation for 10 mins at 7 days after drug challenge measured after 1 day of light irradiation (13.2 +/- 1.6 mg); format: organism-based; conditions: in vivo
[5] = Drug localization in lysosome of human A549 cells at 1 uM after 4 hrs by lyso-tracker blue based fluorescence microscopic method; format: ADME, subcellular; conditions: a549, 4 h
Method in brief: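 A549 cells on coverslips at 1×10^4 cells/mL exposed to […] (so in the source) photosensitizer in complete medium for 4 h, washed, fixed in 4% paraformaldehyde 20 min, then probed 30 min at 37 °C with Mito-Tracker Green, Lyso-Tracker Blue or ER-Tracker Green; fluorescence microscopy, three repeats, minimal ambient light.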

A549 [6] = experiment: Photodynamic antitumor activity against human A549 cells xenografted in BALB/c nude mouse assessed as necrosis leukocyte infiltration at 0.3 mg/kg, iv incubated for 24 hrs followed by laser light irradiation at 120 J/cm2 measured 24 hrs post light irradiation by H and E staining based histopathological analysis; format: functional, organism-based
Method in brief: (§3)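 Tumors from PDT-treated A549 xenograft mice (0.3 mg/kg i.v., 650 nm laser 120 J/cm2 at 24 h) excised, fixed in 4% formaldehyde in PBS, paraffin-embedded, sectioned, H&E stained.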

[7] = Drug uptake in BALB/c nude mouse xenografted with A549 cells assessed as drug level in spleen at 0.3 mg/kg, iv measured at 12 hrs by fluorescence assay; format: ADME, organism-based; conditions: in vivo; method in brief: as §1
A549 [8] = experiment: Induction of apoptosis in human A549 cells assessed as necrosis incubated for 4 hrs under dark condition by annexin V-FITC and propidium iodide staining based flow cytometric analysis (reference value: 0.00%); format: cell-based; conditions: a549, 4 h
Mus musculus [9] = experiment: Phototoxicity in ICR mouse assessed as change in auricles 0.45 mg/kg, iv in presence of 10 mW/cm2 light irradiation for 10 mins upto 7 days measured after 1day of light irradiation by H and E staining based microscopic analysis; format: organism-based; conditions: in vivo
[10] = Drug uptake in BALB/c nude mouse xenografted with A549 cells assessed as drug level in heart at 0.3 mg/kg, iv measured at 12 hrs by fluorescence assay; format: ADME, organism-based; conditions: in vivo; method in brief: as §1
Cavia porcellus [11] = experiment: Phototoxicity in guinea pig assessed as change in back skin at 4.5 mg/kg, iv in presence of 10 mW/cm2 light irradiation for 10 mins measured after 1day of light irradiation by H and E staining based microscopic analysis; format: organism-based; conditions: in vivo
A549 [12] = experiment: Induction of ROS generation in human A549 cells assessed as increase in green fluorescence irradiated with 650 nanometer laser light preincubated for 4 hrs followed by DCFH-DA addition for 20 mins by fluorescent microscopic method relative to untreated control; format: functional, cell-based
Method in brief: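 A549 cells given photosensitizer for 4 h, irradiated with 650 nm laser at 2 J/cm2, then DCFH-DA for 20 min; green emission at 525 nm (488 nm excitation) viewed by fluorescence microscopy; controls without light and laser without drug.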

[13] = Drug uptake in BALB/c nude mouse xenografted with A549 cells assessed as drug level in liver at 0.3 mg/kg, iv measured upto 12 hrs by fluorescence assay; format: ADME, organism-based; conditions: in vivo; method in brief: as §1
A549 [14] = experiment: Photodynamic antitumor activity against human A549 cells xenografted in BALB/c nude mouse assessed as vascular rupture at 0.3 mg/kg, iv incubated for 24 hrs followed by laser light irradiation at 120 J/cm2 measured 24 hrs post light irradiation by H and E staining based histopathological analysis; format: functional, organism-based; method in brief: as §3
Cavia porcellus [15] = experiment: Phototoxicity in guinea pig assessed as change in right ear weight 4.5 mg/kg, iv followed by 10 mW/cm2 light irradiation for 10 mins measured after 1 day of light irradiation (reference value: 40.4 +/- 2.4 mg); format: organism-based; conditions: in vivo
[16] = Absorption property of compound in DMSO assessed as strong absorption wavelength at 1 x 10^-3 M by UV-spectra analysis; format: physicochemical; conditions: 1000 µM
Method in brief: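 Stocks 1 mM in DMSO; spectra run over […] range (units as printed), 300–800 nm in 1 nm steps, room temperature, quartz cuvettes, UV-vis spectrophotometer.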

Mus musculus [17] = experiment: Phototoxicity in ICR mouse assessed as ear weight at 0.45 mg/kg, iv followed by 10 mW/cm2 light irradiation for 10 mins at 3 days after drug challenge measured after 1 day of light irradiation (reference value: 12.8 +/- 1.5 mg); format: organism-based; conditions: in vivo
[18] = Drug uptake in BALB/c nude mouse xenografted with A549 cells assessed as drug level in tumor tissue at 0.3 mg/kg, iv measured at 12 hrs by fluorescence assay; format: ADME, organism-based, Neoplasm; conditions: in vivo; method in brief: as §1
[19] = Emission property of a compound in DMSO assessed as red shift at 5 uM on excitation with light at 410 to 415 nm by 3D fluorescence spectra analysis; format: physicochemical
Method in brief: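 Stock 1 mM in DMSO, measured at […] (so in the source); excitation scanned 350–640 nm, emission 600–750 nm, 1 nm steps, room temperature, quartz cuvettes; 3D fluorescence matrix spectra recorded.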

[20] = Induction of apoptosis in human A549 cells assessed as viable cells incubated for 4 hrs under dark condition by annexin V-FITC and propidium iodide staining based flow cytometric analysis (reference value: 99.88%); format: cell-based; conditions: read-out: Activity
[21] = Induction of singlet oxygen generation in DMF solution assessed as singlet oxygen quantum yield by measuring reduction in TEMP irradiated with 650 nanometer laser light in every 20 secs by ESR assay; format: functional
Method in brief: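 ESR at room temperature: 9.65 GHz microwave frequency, 15 mW power, 3400–3500 G scan field, 0.8 G modulation amplitude, 15.5 s scan time, 32 scans.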

A549 [22] = experiment: Induction of apoptosis in human A549 cells assessed as caspase-3 activity using Ac-DEVD-pNA as substrate in presence of laser light irradiation measured upto 12 hrs; format: functional, cell-based
Cavia porcellus [23] = experiment: Phototoxicity in guinea pig assessed as change in left ear weight 4.5 mg/kg, iv followed by 10 mW/cm2 light irradiation for 10 mins measured after 1 day of light irradiation (reference value: 39.2 +/- 1.8 mg); format: organism-based; conditions: in vivo
A549 [24] = experiment: Induction of apoptosis in human A549 cells assessed as viable cells in presence of 1J/cm2 light irradiation measured after 4 hrs by annexin V-FITC and propidium iodide staining based flow cytometric analysis (reference value: 99.88%); format: functional; method in brief: as §2

Drug uptake [1]	Drug uptake [2]	Drug uptake [5]	Drug uptake [7]	Drug uptake [10]	Drug uptake [13]	Activity [16] [nm]	Drug uptake [18]	Activity [19] [nm]	SMILES	Activity (A549 [3]) [%]	Activity (Mus musculus [4]) [mg]	Activity (A549 [6])	Activity (A549 [8]) [%]	Activity (Mus musculus [9])	Activity (Cavia porcellus [11])	Activity (A549 [12])	Activity (A549 [14])	Activity (Cavia porcellus [15]) [mg]	Activity (Mus musculus [17]) [mg]	viability at 4 h [20] [%]	other results
Not Active	Not Active	Active	Not Active	Not Active	Active	660 to 670	Active	661 to 669	CCC1=C(C)c2cc3[nH]c(cc4nc(c5c6[nH]c(cc1n2)c(C)c6C(=O)C5)[C@@H](CCC(=O)NCC(=O)CCC(=O)O)[C@@H]4C)c(C)c3C(C)OCCO (stereo partly drawn)	28.92	13.4	Active	2.75	Non-Toxic	Non-Toxic	Active	Active	41.9	13.2	87.8	Activity [21]: Active; Activity (A549 [22]): Active; Activity (Cavia porcellus [23]): 41.6 mg; Activity (A549 [24]): 2.64%
Not Active	Not Active	Active	Not Active	Not Active	Active	660 to 670	Active	661 to 669	CCCCOC(C)c1c(C)c2cc3nc(c4c5[nH]c(cc6nc(cc1[nH]2)C(C)=C6CC)c(C)c5C(=O)C4)[C@@H](CCC(=O)NCC(=O)CCC(=O)O)[C@@H]3C (stereo partly drawn)	2.07	12.9	Active	2.3	Non-Toxic	Non-Toxic	Active	Active	43.6	13.1	89.8	Activity [21]: Active; Activity (A549 [22]): Active; Activity (Cavia porcellus [23]): 42.3 mg; Activity (A549 [24]): 3.13%
